The text below walks through data of the EternaBench riboswitch data.

In this data set the test system is MS2 coat protein. The data set can be described thus: apparent Kd, MS2 coat protein; higher = weaker binding; RNA-MaP array; FMN 200 µM where present. In a few lines: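 The apparent Kd is the median of filtered binding-curve fits, one per cluster, to green signal normalised to red-channel RNA signal and control-cluster median Fmax. The clusters were on Illumina sequencing chips, and stalled E. coli RNA polymerase had transcribed the designs on them. Titration used SNAP-549-labelled MS2 coat protein from 0.7 or 1.5 nM, doubling to 3 µM, without and then with constant ligand, in 100 mM Tris-HCl pH 7.5, 80 mM KCl, 4 mM MgCl2, BSA, DTT, yeast tRNA and Tween-20.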

Setting [1] is: designed as: OFF switch for flavin mononucleotide, no ligand.
[2] abbreviates: ligand present: flavin mononucleotide, designed as: OFF switch for flavin mononucleotide.
[3] abbreviates: designed as: ON switch for flavin mononucleotide, no ligand.
Where [4] appears, read: ligand present: flavin mononucleotide, designed as: ON switch for flavin mononucleotide.

Turning to “UUUAACAGAGGAUAUGCGAAUAAAUAAAACUUUUUUUUUUAACAUGAGGAUCACCCAUGUAGAAGGCUGAUUUU”, the “apparent Kd” value stood at 45.7 nM under setting [1] and 47.7 nM under setting [2].
For the sequence “AGUCGGAGCAGAGGAUAUACAUGAGGAUCACCCAUGUAAAUGAAUGAAGCCUGGAAACAGGCAAUGUAGAAGGCUGCUCCGACA”, the “apparent Kd” value reads like this: under setting [1], 17.6 nM; under setting [2], 54.2 nM.
Taken in the same sequence, the figures for “GGAUGACAAAGUCAUCCUUAACGAACAUGAGGAUCACCCAUGUAGGAUAUGGAACUCAAAGAGUUCCAGAAGGACAUGUGCCUU” were 33.7 nM and 213 nM.
Turning to “AAACACGGCGAACCGGCGUUCGUACAUGAGGAUCACCCAUGUCAGGAUAUCUCGAUCUUUGAAUGAGAGAAGGGACAGGAUCCU”, the “apparent Kd” value is, setting by setting: under setting [1], 700 nM; under setting [2], 375 nM.
For “AAUAACAGAGGAUAUACUGUUUUAUGUGUUUGUUAUUUUAAACAUGAGGAUCACCCAUGUAGAAGGCUGAAUAA”, in that order: 22.5 nM and 21.7 nM.
For “CCGUUGGGCUAGAAGGCUCCGGGAGGACCGCGGAGAGGAUAUAGCACAUGAGGAUCACCCAUGUGGUAUGACCUUAUGUAUUCA”, in that order: 33.6 nM and 65.1 nM.
As for “GCCCUAAAGCGGGCCGACCAUACAUGAGGAUCACCCAUGUCGAGAAGGUGCUCACGGGUGGGUGGCAAGGAUAUCGGGUCGGAA”, the “apparent Kd” value reads like this: under setting [3], 65.6 nM; under setting [4], 32.6 nM.
With “AGUGGUGAGCAAGGAUAUCGCCACUGCGUGACCUCACAACGGAUACAUGAGGAUCACCCAUGUGGCGAGAAGGUGCGGGAACGG”, the “apparent Kd” value is, setting by setting: under setting [1], 28.1 nM; under setting [2], 36.9 nM.
Taken in the same sequence, the figures for “GGACGGAAAGUGAGGAUAUGCUCUACCUCGGUAGAGCAGAAGGCACAUGAGGAUCACCCAUGUGAUAACUGUUC” were 19.1 nM and 93 nM.
Turning to “AGUCGGCGAGGAUAUACAUGAGGAUCACCCAUGUGAGAUAGUGCACGCGUACGUGUACGUAGAAGGCGCUGACA”, the “apparent Kd” value stood at 12.1 nM under setting [1] and 23.2 nM under setting [2].
Turning to “GUACUUGUGCAGAAGGGCAUUGAUUUAGGUUGUUAGGUUGAUCAGAUAUGCAGGAUAUGCUAUACAUGAGGAUCACCCAUGUUC”, the “apparent Kd” value reads like this: under setting [3], 92 nM; under setting [4], 11.7 nM.
As to “AGUUGGCGAGGAUAUACAUGAGGAUCACCCAUGUGAAGAAGAAUAGUGAGGAAGAAAAGUAGAAGGCGCUGACA”, the “apparent Kd” value by setting is: under setting [1], 47 nM; under setting [2], 260 nM.
For “AAAUAACUAGGAUAUCGAGGCACAGACAUGAGGAUCACCCAUGUGUGGUCUUCGUGCUUACGAGAAGGAGUACGGC”, in that order: 672 nM and 274 nM.
As for “GGACGUCACAUCUACAUGAGGAUCACCCAUGUCAAAAGACAUGAGGAUAUGCAUCCUAAUUGGAUGCAGAAGGCAUGGACGUCC”, the “apparent Kd” value is, setting by setting: under setting [3], 1200 nM; under setting [4], 70.2 nM.
Consider “UGCAGACGAGGAUAUGAUUAAUAAUACAUGAGGAUCACCCAUGUAAUACUGAUCUAUGGAUCAGAAGGCGUCUGCU”, for which the “apparent Kd” value came out at 17.3 nM under setting [1] and 14.6 nM under setting [2].
In the case of “UGGGUAAAUGUAGGAUAUUUAUAUUAAUAGUAUGGAGAAGGACAUGAGGAUCACCCAUGUACAGGGAGUUACCCAUUUCCUCUC”, the “apparent Kd” value by setting is: under setting [1], 670 nM; under setting [2], 662 nM.
Taken in the same sequence, the figures for “AGCACGAAAGUGCAACGAUGUACGAGAAGGACAUGAGGAUCACCCAUGUAUGCAGUAACUGCUAUGUAGGAUAUCGUACAUCGA” were 7.57 nM and 9.94 nM.
As for “AAAAUACAUGAGGAUCACCCAUGUGAGUCGAACGCAGGAUAUCGCCGUUGAAAAGGGCGGCGAGAAGGGUGCCGAA”, the “apparent Kd” value runs as follows: under setting [3], 62.5 nM; under setting [4], 46.8 nM.
As to “AAGAGCGAUUCUCCCUUCCUACAUGAGGAUCACCCAUGUACGAGAAGGCGCCGUGUAUACAACGGUGAGGAUAUCGUGCGUUAC”, the “apparent Kd” value stood at 4.64 nM under setting [1] and 4.91 nM under setting [2].
Turning to “UCCUUGUCCUGAGGAUAUCCGAGGUUCCCAAAAGGAGAAGGCAGGACAUGAGGAUCACCCAUGUACCCAGAAAACGUGCAGAGU”, the “apparent Kd” value was found to be 122 nM under setting [1] and 25 nM under setting [2].
For the sequence “CUCAUGUGAGGAUAUGUGAUCAACCUUCUGUAUAGAUGAUUACAGAAGGCACAUGAGGAUCACCCAUGUAGAUC”, the “apparent Kd” value is, setting by setting: under setting [1], 106 nM; under setting [2], 125 nM.
With “AUACACUUUCGAGGAUAUCGGUGAUAAAUUUUACGAGAAGGCGAUAAAAGAUAUAAUCUUAUAUACAUGAGGAUCACCCAUGUU”, the “apparent Kd” value runs as follows: under setting [3], 27.3 nM; under setting [4], 25.1 nM.
“UGUCGGAGCAGAGGAUAUACAUGAGGAUCACCCAUGUAAAUGGAAGAAGCCUGGAAACAGGCAAUGUAGAAGGCUGCUCCGACA”: the “apparent Kd” value under setting [1] amounted to 132 nM and the “apparent Kd” value under setting [2] was 970 nM.
Turning to “UGGCCAAGAGGAUAUACAUGAGGAUCACCCAUGUCCAUCCUGAUGGAUAGGGCCGAGUGUAGAAGGCUUGGUCC”, the “apparent Kd” value under setting [1] was 32.6 nM and the “apparent Kd” value under setting [2] was found to be 18 nM.
As to “UCAAGUAUGUAGGAUAUCGAUGUCUACGGACAUCGAGAAGGACGUACAUGAGGAUCACCCAUGUAACUUGCAUG”, the “apparent Kd” value reads like this: under setting [1], 464 nM; under setting [2], 188 nM.
On to “GUAGCACAAACAAAUGUAACAUGAGGAUCACCCAUGUGUUAUGAGGAUAUGGAUGUGAAGUUAAUCCAGAAGGCAUUAUGCUAC”, for which the “apparent Kd” value by setting is: under setting [3], 18.6 nM; under setting [4], 11.3 nM.
Take “AAGAACUGAGGAUAUGCAAAAGGGAAAGCUGAUCCUCAUCUACAUGAGGAUCACCCAUGUAGAAGGCGGGAAAU”: the “apparent Kd” value reads like this: under setting [1], 49.4 nM; under setting [2], 50.5 nM.
As for “GUCAGCUCGUGAGGAUAUACAACACUGCUUCGGCAGUGUAUUAAGAUCACAUGAGGAUCACCCAUGUAGAAGGCACGAGCUGUU”, the “apparent Kd” value is, setting by setting: under setting [1], 13.8 nM; under setting [2], 305 nM.
“AGUUAAUAUCGAGGAUAUCCUCUACCACAUGAGGAUCACCCAUGUAUGCAUGGAGAAGGCGAUAUUAACAGCAUGUUACAUGCA”: the “apparent Kd” value was found to be 157 nM under setting [3] and 8.62 nM under setting [4].
“AGCGUGGUCCACUUGGACGCCUACGAGGAUAUCCUGUCACAUGAGGAUCACCCAUGUAGGCACACGGAGAAGGCGUAGACUUAA”: the “apparent Kd” value under setting [3] was 25.8 nM and the “apparent Kd” value under setting [4] turned out to be 6.8 nM.
As to “UUCAGCUCGUGAGGAUAUACAUGUGCUGGAAACAGCACUAAAGUUUUCACAUGAGGAUCACCCAUGUAGAAGGCACGAGCUGAG”, the “apparent Kd” value is, setting by setting: under setting [1], 15.6 nM; under setting [2], 34.5 nM.
For “UUAAUUAUACAAGGAUAUCUAUUGUAAUUUCGUCUUACAUGAGGAUCACCCAUGUUAAUAUUUUUAGAGAAGGUGUAUUUUCAG”, the “apparent Kd” value amounted to 113 nM under setting [3] and 63.7 nM under setting [4].
Consider “AAUGUUUGAUUCCACUUACACAUGAGGAUCACCCAUGUUAUCGAGGAUAUGCAUUAGAGUGUUUAGCAGAAGGCGAUGUAAUUG”, for which the “apparent Kd” value by setting is: under setting [1], 8.46 nM; under setting [2], 25 nM.
For “AACAGGUGAGGAUAUCGAACAACAACAACAACAACAACAAACGAGAAGGCACAUGAGGAUCACCCAUGUAAGAA”, in that order: 20 nM and 17.5 nM.
Turning to “GGUUGGCGAGGAUAUACAUGAGGAUCACCCAUGUGGUCCUGAGGCUGAUCAAGCCUAUGUAGAAGGCGCAAAUC”, the “apparent Kd” value reads like this: under setting [1], 215 nM; under setting [2], 38.1 nM.
For “GUAGAGUAAGGAUAUGUAGAAUAGGAUAGAAUGGUUAGAAUGCAGAAGGUACAUGAGGAUCACCCAUGUAAUGU”, in that order: 22.1 nM and 21.1 nM.
